Measured values as given in ChEMBL document CHEMBL1144844, “Synthesis and characterization of 5,6,7,8-tetrahydroquinoline C5a receptor antagonists” (Bioorg Med Chem Lett, 2008).

What was measured:
[1] = target: T1, C5a anaphylatoxin chemotactic receptor 1 (Homo sapiens, UniProt P21730); assay: Antagonist activity at human C5a receptor in U937 cells assessed as inhibition of anaphylatoxin-induced intracellular calcium mobilization; format: functional, cell-based, U-937
T1 sequence (P21730 whole entry): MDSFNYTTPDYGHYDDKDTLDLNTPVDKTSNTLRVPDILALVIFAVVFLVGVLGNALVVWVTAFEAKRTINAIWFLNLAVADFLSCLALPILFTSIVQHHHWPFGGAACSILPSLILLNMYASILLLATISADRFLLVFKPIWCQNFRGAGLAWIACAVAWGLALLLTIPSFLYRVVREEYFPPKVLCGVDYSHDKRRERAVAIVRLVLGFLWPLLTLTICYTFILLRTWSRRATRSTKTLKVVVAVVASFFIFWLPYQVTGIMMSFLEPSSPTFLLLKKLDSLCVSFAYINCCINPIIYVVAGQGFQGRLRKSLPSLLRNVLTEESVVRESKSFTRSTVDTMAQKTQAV

[2] = target: T1, C5a anaphylatoxin chemotactic receptor 1; assay: Displacement of [125I]C5a from human C5a receptor in U937 cells; format: cell-based, U-937
[3] = Cmax in rat at 10 mg/kg, po; format: ADME, organism-based; set-up: dose 10 mg/kg, route oral; settings: in vivo
How it was run: (§1)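 Rat pharmacokinetics with single doses: oral at 10 mg/kg and intravenous at 2 mg/kg, n = 4. Cmax and half-life were taken from the oral arm, and bioavailability from comparison of the oral and intravenous exposures.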

[4] = Clearance in rat at 2 mg/kg, iv; settings: in vivo
[5] = Metabolic stability in human liver microsomes after 10 mins; format: ADME, Microsome; settings: read-out: Stability
[6] = Oral bioavailability in rat at 10 mg/kg; format: ADME, organism-based; settings: in vivo; how it was run: as §1
[7] = Metabolic stability in human liver microsomes; format: ADME, Microsome
[8] = Half life in rat at 10 mg/kg, po; format: ADME, organism-based; set-up: dose 10 mg/kg, route oral; settings: in vivo; how it was run: as §1

| SMILES | IC50 [1] [µM] | further results |
| --- | --- | --- |
| CCc1cccc(CC)c1-c1cc(OC)c2c(n1)CCCC2N1CCc2ccccc2C1 (stereo unspecified) | 1.1 |  |
| CCc1cccc(CC)c1-c1ccc2c(n1)CCCC2N(CC)c1cccc2ccccc12 (stereo unspecified) | > 10 |  |
| CCc1cccc(CC)c1-c1cc(OC)c2c(n1)CCCC2N(CC)c1cccc2c1CCCC2 (stereo unspecified) | 0.22 |  |
| CCc1cccc(CC)c1-c1cc(OC)c2c(n1)CCCC2N1CCc2c(cccc2C(F)(F)F)C1 (stereo unspecified) | > 10 |  |
| CCNC1CCCc2nc(-c3c(CC)cccc3CC)cc(OC)c21 (stereo unspecified) | > 10 |  |
| CCc1cccc(CC)c1-c1cc(OC)c2c(n1)CCCC2N(C)c1cccc2ccccc12 (stereo unspecified) | 0.17 |  |
| CCN(c1cccc2ccccc12)C1CCCc2nc(-c3ccccc3)cc(OC)c21 (stereo unspecified) | > 10 |  |
| CCN(c1cccc2ccccc12)C1CCCc2nc(-c3ccsc3)cc(OC)c21 (stereo unspecified) | > 10 |  |
| CCN(c1cccc2ccccc12)C1CCCc2nc(-c3ccccc3C(C)C)cc(OC)c21 (stereo unspecified) | 1.7 |  |
| CCc1ccccc1-c1cc(OC)c2c(n1)CCCC2N(CC)c1cccc2ccccc12 (stereo unspecified) | 0.65 |  |
| CCN(c1cccc2ccccc12)C1CCCc2nc(-c3ccc4c(c3)OCO4)cc(OC)c21 (stereo unspecified) | > 10 |  |
| CCN(c1cccc2ccccc12)C1CCCc2nc(-c3cccnc3)cc(OC)c21 (stereo unspecified) | > 10 |  |
| CCc1cccc(CC)c1-c1cc(OC)c2c(n1)CCCC2N(C)c1ccc2ccccc2c1 (stereo unspecified) | > 10 |  |
| CCc1cccc(CC)c1-c1cc(OC)c2c(n1)CCCC2N(C)c1c(C)ccc2ccccc12 (stereo unspecified) | 1.5 |  |
| CCN(c1cccc2ccccc12)C1CCCc2nc(-c3c(OC)cccc3OC)cc(OC)c21 (stereo unspecified) | 1.8 | Ki [2]: 1.2 µM |
| CCc1cccc(CC)c1-c1cc(OC)c2c(n1)CCCC2N(CCO)c1cccc2ccccc12 (stereo unspecified) | 0.19 | Ki [2]: 0.18 µM |
| CCN(c1cccc2ccccc12)C1CCCc2nc(-c3ccccc3-c3ccccc3)cc(OC)c21 (stereo unspecified) | > 10 |  |

| SMILES | IC50 [1] [µM] | further results |
| --- | --- | --- |
| CCN(c1cccc2ccccc12)C1CCCc2nc(-c3c(C)cccc3C)cc(OC)c21 (stereo unspecified) | 0.13 |  |
| CCc1cccc(CC)c1-c1cc(CC)c2c(n1)CCCC2N(C)Cc1cccc2ccccc12 (stereo unspecified) | > 10 |  |
| CCc1cccc(CC)c1-c1cc(CC)c2c(n1)CCCC2N(CC)Cc1ccccc1 (stereo unspecified) | > 10 |  |
| CCc1cccc(CC)c1-c1cc(OC)c2c(n1)CCCC2N1CCc2cc(OC)c(OC)cc2C1 (stereo unspecified) | > 10 |  |
| CCc1cccc(CC)c1-c1cc(OC)c2c(n1)CCCC2N(C)c1cccc2cc(OC)ccc12 (stereo unspecified) | 0.18 |  |
| CCc1cccc(CC)c1-c1cc(OC)c2c(n1)CCCC2N(C)c1cccc2c(OC)cccc12 (stereo unspecified) | > 10 |  |
| CCc1cccc(CC)c1-c1cc(OC)c2c(n1)CCCC2N1CCc2ccc(C(F)(F)F)cc2C1 (stereo unspecified) | > 10 |  |
| CCc1cccc(CC)c1-c1cc(OC)c2c(n1)CCCC2N1CCc2cccc(C(F)(F)F)c2C1 (stereo unspecified) | 0.27 |  |
| CCN(c1cccc2ccccc12)C1CCCc2nc(Cl)cc(OC)c21 (stereo unspecified) | > 10 |  |
| CCc1cccc(CC)c1-c1cc(OC)c2c(n1)CCCC2Nc1cccc2ccccc12 (stereo unspecified) | > 10 |  |
| CCc1cccc(CC)c1-c1cc(OC)c2c(n1)CCCC2N1CCc2ccc(OC)cc2C1 (stereo unspecified) | > 10 |  |
| CCc1cccc(CC)c1-c1cc(Cl)c2c(n1)CCCC2N(CC)c1cccc2ccccc12 (stereo unspecified) | 2 |  |
| CCc1cccc(CC)c1-c1cc(OC)c2c(n1)CCCC2N(CC)c1cccc2ccccc12 (stereo in doubt; 27) |  | Cmax [3]: 1.3 µM; clearance [4]: 1.86 L/h/kg; remaining at 10 min [5]: 88%; bioavailability [6]: 59%; half-life [7]: 0.9 h; half-life [8]: 1.8 h |
| CCc1cccc(CC)c1-c1cc(OC)c2c(n1)CCCC2N[C@H]1CCCc2ccccc21 (stereo in doubt; 38) | 0.82 |  |
| CCc1cccc(CC)c1-c1cc(OC)c2c(n1)CCCC2N[C@H]1CCCc2ccccc21 (stereo in doubt; 39) | 5.5 |  |
| CCc1cccc(CC)c1-c1cc(OC)c2c(n1)CCCC2N[C@@H]1CCCc2ccccc21 (stereo in doubt; 40) | 1.9 |  |
| CCc1cccc(CC)c1-c1cc(OC)c2c(n1)CCCC2N[C@@H]1CCCc2ccccc21 (stereo in doubt; 41) | 8.1 |  |
